{"source": "ChEMBL document CHEMBL1124588", "about": "“Synthesis and evaluation of N,N-di-n-propyltetrahydrobenz[f]indol-7-amine and related congeners as dopaminergic agonists” (J Med Chem, 1989)", "key": {"[1]": {"molecular_target": "D(2) dopamine receptor (Rattus norvegicus) (UniProt P61169)", "sequence (P61169 whole entry)": "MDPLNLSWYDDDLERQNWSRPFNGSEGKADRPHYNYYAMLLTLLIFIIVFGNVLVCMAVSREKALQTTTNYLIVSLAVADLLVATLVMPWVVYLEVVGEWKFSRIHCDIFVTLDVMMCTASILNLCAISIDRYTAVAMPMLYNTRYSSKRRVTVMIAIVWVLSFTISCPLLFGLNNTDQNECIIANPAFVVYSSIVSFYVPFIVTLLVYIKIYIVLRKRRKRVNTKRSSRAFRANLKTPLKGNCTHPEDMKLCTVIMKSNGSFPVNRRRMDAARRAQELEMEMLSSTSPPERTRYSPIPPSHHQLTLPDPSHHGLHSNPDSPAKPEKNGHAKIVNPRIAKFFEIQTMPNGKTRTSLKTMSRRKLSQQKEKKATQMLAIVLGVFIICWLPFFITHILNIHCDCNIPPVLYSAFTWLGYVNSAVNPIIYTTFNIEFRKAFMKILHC", "assay": "Dopamine D2 agonistic activity (2 mg/kg) as percent change in prolactin level in reserpinized rats", "assay_type": "functional, organism-based", "procedure,_shortened": "(§1)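 Male Sprague-Dawley rats were given reserpine 15 mg/kg ip as an aqueous suspension 18 h before dosing. Compound in 10% ethanol was given ip; controls received saline. Rats were killed 1 h later and blood was allowed to clot. Serum prolactin was measured by NIAMD radioimmunoassay as ng NIAMD-prolactin-PR-1/mL and expressed as percent change versus control.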"}, "[2]": {"molecular_target": "D(2) dopamine receptor (Rattus norvegicus) (UniProt P61169)", "assay": "Dopamine D2 agonistic activity (2 mg/kg) as plasma prolactin level in reserpinized rats", "assay_type": "functional, organism-based", "procedure,_shortened": "as §1"}, "[3]": {"molecular_target": "D(2) dopamine receptor (Rattus norvegicus) (UniProt P61169)", "details": "Plasma"}}, "data": [{"smiles": "CCCN(CCC)CCc1cccc(NC(C)=O)c1", "values": [{"measurement": "Change", "setting": "[1]", "result": -19, "unit": "%"}, {"measurement": "PRL", "setting": "[2]", "result": 36.9, "unit": "ng/mL"}]}, {"smiles": "CCCN(CCC)C1CCc2ccc(NS(C)(=O)=O)cc2C1", "note": "(configuration not stated)", "values": [{"measurement": "Change", "setting": "[1]", "result": -41, "unit": "%"}, {"measurement": "PRL", "setting": "[2]", "result": 28.3, "unit": "ng/mL"}]}, {"smiles": "CCCN(CCC)C1CCc2ccc3[nH]ccc3c2C1", "note": "(configuration not stated)", "values": [{"measurement": "PRL", "setting": "[3]", "result": 3.8, "unit": "ng/mL"}]}, {"smiles": "CCCN(CCC)CCc1cccc2[nH]ccc12", "values": [{"measurement": "Change", "setting": "[1]", "result": -69, "unit": "%"}, {"measurement": "PRL", "setting": "[2]", "result": 5, "unit": "ng/mL"}]}, {"smiles": "CCCN(CCC)C1CCc2cc3cc[nH]c3cc2C1", "note": "(configuration not stated)", "values": [{"measurement": "Change", "setting": "[1]", "result": -37, "unit": "%"}, {"measurement": "PRL", "setting": "[2]", "result": 30.6, "unit": "ng/mL"}]}, {"smiles": "CCCN(CCC)CCc1ccc2cc[nH]c2c1", "values": [{"measurement": "Change", "setting": "[1]", "result": 0, "unit": "%"}, {"measurement": "PRL", "setting": "[2]", "result": 51.2, "unit": "ng/mL"}]}, {"smiles": "CCCN(CCC)C1CCc2ccc(NC(C)=O)cc2C1", "note": "(configuration not stated)", "values": [{"measurement": "Change", "setting": "[1]", "result": -19, "unit": "%"}, {"measurement": "PRL", "setting": "[2]", "result": 38.9, "unit": "ng/mL"}]}, {"smiles": "CCCN(CCC)CCc1cccc(NC(=O)C(F)(F)F)c1", "values": [{"measurement": "Change", "setting": "[1]", "result": -21, "unit": "%"}, {"measurement": "PRL", "setting": "[2]", "result": 36.8, "unit": "ng/mL"}]}, {"smiles": "CCCN(CCC)CCc1cccc(NS(C)(=O)=O)c1", "values": [{"measurement": "Change", "setting": "[1]", "result": -76, "unit": "%"}, {"measurement": "PRL", "setting": "[2]", "result": 12.6, "unit": "ng/mL"}]}]}
